{"data": "Measurements gathered from unrelated publications", "target": "Mitogen-activated protein kinase kinase kinase 3 (MAP3K3, Homo sapiens, UniProt Q99759)", "Sequence (Q99759 1-626, as in one of the studies)": "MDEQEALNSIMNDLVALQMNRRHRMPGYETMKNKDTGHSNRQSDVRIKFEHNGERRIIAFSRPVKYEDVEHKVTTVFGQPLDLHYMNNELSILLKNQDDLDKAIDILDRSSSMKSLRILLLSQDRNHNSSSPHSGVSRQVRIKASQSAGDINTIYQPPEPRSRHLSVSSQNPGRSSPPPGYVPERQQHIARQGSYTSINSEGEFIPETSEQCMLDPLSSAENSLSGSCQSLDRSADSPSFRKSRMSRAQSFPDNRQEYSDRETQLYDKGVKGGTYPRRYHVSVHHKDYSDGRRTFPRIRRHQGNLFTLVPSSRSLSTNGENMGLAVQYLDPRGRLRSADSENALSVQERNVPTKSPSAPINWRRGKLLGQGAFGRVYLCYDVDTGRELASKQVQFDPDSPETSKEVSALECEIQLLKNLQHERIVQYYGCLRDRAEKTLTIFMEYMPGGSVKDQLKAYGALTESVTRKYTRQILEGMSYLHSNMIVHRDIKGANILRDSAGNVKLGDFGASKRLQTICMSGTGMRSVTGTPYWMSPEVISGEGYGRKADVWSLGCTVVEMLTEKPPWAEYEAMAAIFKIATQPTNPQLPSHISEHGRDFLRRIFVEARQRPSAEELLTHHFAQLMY"}
{"Compound": "Cc1ccc(C(=O)Nc2ccc(CN3CCN(C)CC3)c(C(F)(F)F)c2)cc1C#Cc1cnc2cccnn12", "test": "enzyme activity, inhibitor", "conditions": "23.5 nM", "measurement": "remaining activity", "value": "34%"}
{"Compound": "COc1ccc(F)cc1C(=O)NCc1ccc(-c2nn([C@@H](C)C(F)(F)F)c(N)c2C(N)=O)cc1", "test": "target engagement in cells, inhibitor, chemoproteomics", "conditions": "10 µM", "measurement": "inhibition", "value": "-38.5%"}
{"Compound": "O=C(NCc1ncc(C(F)(F)F)cc1Cl)c1ccc2c(c1)C1(CCS(=O)(=O)CC1)[C@H](C1CC1)N2S(=O)(=O)c1ccc(F)cc1", "test": "cell-free assay, competition with immobilised ligand", "conditions": "1 µM", "measurement": "remaining binding", "value": "74%"}
{"Compound": "CC(C)(O)[C@H]1CC[C@H](Nc2ccc3ncc(-c4cccc(C(F)(F)F)c4)n3n2)CC1", "test": "enzyme activity, inhibitor", "conditions": "1 µM", "measurement": "remaining activity", "value": "92.2%"}
{"Compound": "CN([C@@H]1CCc2c(CC(=O)O)c3cc(S(C)(=O)=O)ccc3n2C1)S(=O)(=O)c1ccc(F)cc1", "test": "cell-free assay, competition with immobilised ligand", "conditions": "1 µM", "measurement": "remaining binding", "value": "85%"}
{"Compound": "CC(C)(C)c1nc(-c2cccc(NS(=O)(=O)c3c(F)cccc3F)c2F)c(-c2ccnc(N)n2)s1", "test": "enzyme activity, inhibitor, radiometric", "conditions": "1 µM", "measurement": "remaining activity", "value": "96%"}
{"Compound": "Cc1ccc(C(=O)NCc2ccsc2)cc1C#Cc1cn(C(C)C)c2ncnc(N)c12", "test": "enzyme activity, inhibitor", "conditions": "1 µM", "measurement": "activity vs control", "value": "70%"}
{"Compound": "Cc1ccc(NC(=O)c2ccc(CN3CCN(C)CC3)cc2)cc1Nc1nc(-c2cccnc2)cs1", "test": "cell-free assay", "conditions": "0.5 µM", "measurement": "remaining signal", "value": "108%"}
{"Compound": "Cc1nc(C2CCN(C(=O)c3ccc(OC(F)(F)F)cc3N)CC2)c2ncc(N3CCN(C)CC3)cc2n1", "test": "cell-free assay, competition with immobilised ligand", "conditions": "1 µM", "measurement": "remaining binding", "value": "92%"}
{"Compound": "O=C(Nc1cnn(-c2csc(C(=O)NC3COC3)c2)c1)Nc1ccccc1Cl", "test": "enzyme activity, inhibitor", "conditions": "5 µM", "measurement": "remaining activity", "value": "113%"}
{"Compound": "N#CCCc1ccc2c(c1)-c1[nH]c3ccc([N+](=O)[O-])cc3c1CC(=O)N2", "test": "cell-free assay", "conditions": "0.5 µM", "measurement": "remaining signal", "value": "83.3%"}
{"Compound": "c1cnn2ncc(-c3ccnc(N4CCC45COC5)n3)c2c1", "test": "binding", "conditions": "1 µM", "measurement": "remaining binding", "value": "40%"}
{"Compound": "O=C1NC(=O)c2cc(Nc3ccc(F)cc3)c(Nc3ccc(F)cc3)cc21", "test": "cell-free assay", "conditions": "0.5 µM", "measurement": "remaining signal", "value": "102%"}
{"Compound": "CS(=O)(=O)c1cc(C2(NC(=O)c3cncc4c3cnn4-c3ccc(F)cc3)CC2)ccn1", "test": "cell-free assay, competition with immobilised ligand", "conditions": "1 µM", "measurement": "remaining binding", "value": "92%"}
{"Compound": "CS(=O)(=O)CCNCc1ccc(-c2ccc3ncnc(Nc4ccc(OCc5cccc(F)c5)c(Cl)c4)c3c2)o1", "test": "cell-free assay", "conditions": "0.5 µM", "measurement": "remaining signal", "value": "110%"}
{"Compound": "O=C(NS(=O)(=O)c1ccc(NCC2CCOCC2)c([N+](=O)[O-])c1)c1ccc(N2CCN(Cc3ccc(C(F)(F)F)cc3-c3ccc(Cl)cc3)CC2)cc1Oc1cnc2[nH]ccc2c1", "test": "cell-free assay, competition with immobilised ligand", "conditions": "1 µM", "measurement": "remaining binding", "value": "82%"}
